The species named for one assay is Rattus norvegicus. Nature of the assay: Metabolic stability expressed as the remaining ratio of compound in rat microsomes after incubation in a shaking water bath for 1 hour. It counts as functional. A digest of the protocol: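 Compound incubated with rat microsomes for 60 min at 37 °C in a shaking water bath. Stability is reported as the remaining ratio, the percentage of parent compound left.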

In assay [1] the target is Substance-P receptor (Cavia porcellus) (UniProt P30547). As to the kind of experiment: Antagonist activity against tachykinin receptor 1 activity in guinea pig ileum in vitro. In kind it is functional, tissue-based. A digest of the protocol:
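Isolated guinea pig ileum preparation; NK1 antagonism expressed as a K_B value.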

Assay [2] is described as follows: Effective bladder capacity increasing effect of compound (0.3 mg/kg i.v.) expressed as the ratio of increase in effective bladder capacity compared to saline treated animals in vivo. It counts as functional, Cavia porcellus. The settings on record: in the assay text read “compared with the predrug values” for “compared to saline treated animals”. An outline of the steps:
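Spinalized guinea pigs given test agent iv at 0.3 mg/kg. Effective bladder capacity was the volume of saline injected into the bladder. The result is the ratio of the increase in effective bladder capacity relative to each animal's predrug value.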

Consider 17 molecules from ChEMBL document CHEMBL1142019, “Design and synthesis of novel 9-substituted-7-aryl-3,4,5,6-tetrahydro-2H-pyrido[4,3-b]- and [2,3-b]-1,5-oxazocin-6-ones as NK(1) antagonists” (2005).

Sequence of Substance-P receptor (Cavia porcellus) (P30547 whole entry): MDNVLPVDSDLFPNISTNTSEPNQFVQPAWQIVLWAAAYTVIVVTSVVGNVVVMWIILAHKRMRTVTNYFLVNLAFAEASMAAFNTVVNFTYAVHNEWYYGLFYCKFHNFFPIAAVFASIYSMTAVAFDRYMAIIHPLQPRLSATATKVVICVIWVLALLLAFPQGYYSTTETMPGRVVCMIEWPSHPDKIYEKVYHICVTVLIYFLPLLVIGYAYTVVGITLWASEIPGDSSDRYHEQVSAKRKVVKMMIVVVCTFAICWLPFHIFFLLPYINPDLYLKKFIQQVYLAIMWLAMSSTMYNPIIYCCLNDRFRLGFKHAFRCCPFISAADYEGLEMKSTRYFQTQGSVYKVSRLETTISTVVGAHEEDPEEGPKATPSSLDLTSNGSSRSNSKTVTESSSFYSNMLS

Consider `O=C1c2c(-c3ccccc3)cc(N3CCC(N4CCCC4)CC3)nc2OCCCN1Cc1cc(C(F)(F)F)cc(C(F)(F)F)c1`, for which the Remaining ratio in the assay listed under Rattus norvegicus amounted to 86%. Further, the Kb in assay [1] came to 0.224 nM.
In the case of `O=C1c2c(-c3ccccc3)cc(N3CCCCC3)nc2OCCCN1Cc1cc(C(F)(F)F)cc(C(F)(F)F)c1`, the Remaining ratio in the assay listed under Rattus norvegicus was found to be 70%. In assay [1], this molecule displayed a Kb of 13.2 nM.
For `O=C1c2c(-c3ccccc3F)cc(N3CCC(N4CCCC4)CC3)nc2OCCCN1Cc1cc(C(F)(F)F)cc(C(F)(F)F)c1` the same measures were 100% and 0.382 nM.
For `CN1CCN(c2cc(-c3ccccc3)c3c(n2)OCCCN(Cc2cc(C(F)(F)F)cc(C(F)(F)F)c2)C3=O)CC1` the same measures were 100% and 1.16 nM.
In the case of `O=C1c2c(ccnc2-c2ccccc2)OCCCN1Cc1cc(C(F)(F)F)cc(C(F)(F)F)c1`, in the assay listed under Rattus norvegicus, the Remaining ratio stood at 100%. For the same molecule, the Kb in assay [1] was 69.2 nM.
For `O=C1c2c(cc(N3CCOCC3)nc2-c2ccccc2)OCCCN1Cc1cc(C(F)(F)F)cc(C(F)(F)F)c1`, in that order: 100% and 2.63 nM.
For `CN(Cc1cc(C(F)(F)F)cc(C(F)(F)F)c1)C(=O)c1cccnc1-c1ccccc1` the same measures were 70% and 151 nM.
For `COc1cc(N2CCOCC2)nc(-c2ccccc2)c1C(=O)N(C)Cc1cc(C(F)(F)F)cc(C(F)(F)F)c1` the same measures were 100% and 26.3 nM.
Turning to `Cc1ccccc1-c1nc(N2CCC(N3CCCC3)CC2)cc2c1C(=O)N(Cc1cc(C(F)(F)F)cc(C(F)(F)F)c1)CCCO2`, the Remaining ratio in the assay listed under Rattus norvegicus is 100%. For the same molecule, in assay [2], the Effect is listed as 3.97%.
Consider `CN(Cc1cc(C(F)(F)F)cc(C(F)(F)F)c1)C(=O)c1ccc(N2CCOCC2)nc1-c1ccccc1`, for which the Remaining ratio in the assay filed under Rattus norvegicus came out at 100%. In addition, the antagonist dissociation constant (Kb) in assay [1] came to 129 nM.
For `O=C1c2c(-c3ccccc3)cc(N3CCC(N4CCCCC4)CC3)nc2OCCCN1Cc1cc(C(F)(F)F)cc(C(F)(F)F)c1` the same measures were 100% and 2.34 nM.
For `O=C1c2c(-c3ccccc3)cc(N3CCCC3)nc2OCCCN1Cc1cc(C(F)(F)F)cc(C(F)(F)F)c1`, in that order: 71% and 13.8 nM.
For `O=C1c2c(-c3ccccc3)cc(N3CCOCC3)nc2OCCCN1Cc1cc(C(F)(F)F)cc(C(F)(F)F)c1` the same measures were 100% and 2.57 nM.
Take `O=C1c2c(-c3ccccc3Cl)cc(N3CCC(N4CCCC4)CC3)nc2OCCCN1Cc1cc(C(F)(F)F)cc(C(F)(F)F)c1`: the Remaining ratio in the assay filed under Rattus norvegicus amounted to 89%. The same molecule had a Kb in assay [1] of 0.207 nM.
As for `Cc1ccc(-c2c3n(c(=O)c4ncccc24)CC[C@@H](C)CN(Cc2cc(C(F)(F)F)cc(C(F)(F)F)c2)C3=O)cc1`, in assay [2], the Effect is listed as 12%.
As to `Cc1ccccc1-c1cc(N2CCC(N3CCCC3)CC2)nc2c1C(=O)N(Cc1cc(C(F)(F)F)cc(C(F)(F)F)c1)CCCO2`, in the assay listed under Rattus norvegicus, the Remaining ratio came out at 100%. For the same molecule, the Kb in assay [1] was found to be 0.21 nM. Also, the Effect in assay [2] stood at 24.2%.
With `FC(F)(F)c1cc(COc2cccnc2-c2ccccc2)cc(C(F)(F)F)c1`, the Remaining ratio in the assay filed under Rattus norvegicus is 9%. This molecule returned a Kb in assay [1] of 25.7 nM.

One may read the Kb as the affinity of an antagonist, worked out from how it opposes an agonist. A higher Kb goes with lower antagonist affinity.
